High-throughput results (PubChem)
HIF activator – HIF pathway transcriptional activation | 300,000 compounds, 0.32% hits | AID 1910 | U2OS HRE-luciferase reporter, luminescence; normalized: DMSO 0%, desferrioxamine 100% | activation, % at 7.5 µM (by protocol);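 active means mean activation of at least 10% of the iron chelator positive control signal, with at least half of replicates also reaching 10%; inconclusive means mean and replicate majority disagree about reaching 10%; inactive means mean and most replicates under 10%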
HSF1 inh – HSF1 inhibition; activity change, negative = inhibition, % at 7.5 µM (by protocol); 300,000 compounds, 0.77% hits; NIH3T3-HGL HSE-luciferase, MG132-induced, luminescence 8 h; hits give low values;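 active means more than half of replicate wells show activity change below -50%, luminescence cut by over half; inconclusive means some wells, but at most half, below -50%; inactive means no replicate well below -50%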;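 further: luciferase reports HSF-1 transcriptional activity via heat shock element; 0% = median of DMSO wells and -100% = zero luminescence signal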
HSF1 activator – increases HSF-1 driven luciferase reporter signal; activation, % at 9 µM; NIH3T3-HGL HSF-1 luciferase reporter, MG132, 8 h; 100% = twice DMSO control signal; 300,000 compounds, 1.7% hits; AID 504408;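 active means mean replicate activation of at least 50% with a set share of replicates each reaching 50%; inconclusive means only one of those two conditions met; inactive means mean below 50% and too few replicates reaching it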;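 further: 0% = median of the neutral control wells and 100% = twice that signal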
T cruzi inh – T. cruzi replication inhibition | T. cruzi beta-gal in NIH3T3, luminescence, 90 h | inhibition, % (concentration not given with the values) | 300,000 compounds, 1.4% hits | AID 1885;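 active means mean inhibition across valid replicates above about 55%, limit read from the data; inconclusive means mean below that limit but half or more replicates reach it; inactive means mean below it, under half of replicates reach it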;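 further: signal also drops with host cell toxicity which is not excluded here; 0% = plate median of DMSO wells and 100% = zero luminescence signal; higher percent means less beta-gal luminescence so fewer parasites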
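Assay system: NIH/3T3 host cells with β-galactosidase reporter T. cruzi; input: 5,000 host fibroblasts per well; compound: single 50 nL compound addition per well in DMSO; timing: ≥90 h infection period, 3 h prior cell attachment; measured by: GalScreen β-gal luminescence, detergent lysis, 60 min; evaluation: percent inhibition of parasite-derived β-gal signal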
Calb FLC – affects C. albicans growth with fluconazole; C. albicans CaCi-2 (fluconazole-resistant clinical isolate) + fluconazole, Alamar Blue growth, 48 h; growth inhibition, % (concentration not given with the values); 300,000 compounds, 0.57% hits;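 active means growth inhibition above about 58% in most replicates, limit read from the data, passing the limit was not always enough; inconclusive means exactly half the replicates above a set limit; inactive means most replicates below a set limit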;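 further: all wells also contain fluconazole at 8 µg/ml as a sub-toxic cotreatment; 0% = median of DMSO wells and 100% = median of geldanamycin control wells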
Numbers without * were called inactive. Shown are actives, neighbours in structure and some others; about 4.4% of the full set was active somewhere.

For Cn1c2c(c(=O)n(C)c1=O)C(C(F)(F)F)(C(F)(F)F)N=C(c1ccc(Cl)cc1)N2 the results were HIF activator 0.0, HSF1 inh 12.3, HSF1 activator 8.3, T cruzi inh 24.2 and Calb FLC 84.1*.
Screening O=C(O)c1cccnc1Sc1ccccc1 returned HIF activator -0.1, HSF1 inh 17.8, HSF1 activator 72.0*, T cruzi inh -26.5 and Calb FLC -1.9.
CCOc1ccc2nc(NC(=O)CSCC(=O)Nc3cc(C)on3)sc2c1 was read as HIF activator 1.3, HSF1 inh -29.4, HSF1 activator -47.1 and T cruzi inh 4.8.
For COc1ccc(-c2csc(NC(=O)c3ccc(OCC(=O)N4CCOCC4)c(OC)c3)n2)cc1 the results were HIF activator -0.3, HSF1 inh -12.1, HSF1 activator -2.8, T cruzi inh 44.0 and Calb FLC -2.5.
Screening COc1ccc(CNC(=S)N/N=C/c2ccc(OC)c(OC)c2)cc1 returned HIF activator 0.7, HSF1 inh 15.9, HSF1 activator 32.3, T cruzi inh -8.6 and Calb FLC 1.3.
`COc1ccc(-c2cn(-c3ccc(Cl)cc3)c3[n+]2CCCCC3)cc1` gave HIF activator 0.3, HSF1 inh -16.9, HSF1 activator -7.4, T cruzi inh 57.6* and Calb FLC -20.9.
For CC(=O)NC(Cc1ccc(F)cc1)C(=O)NC1CCN(c2ncccc2[N+](=O)[O-])CC1 (stereo not given) the results were HIF activator -0.1, HSF1 inh 1.9, HSF1 activator 13.0, T cruzi inh 11.0 and Calb FLC 2.4.
`C/C(=N\NC(=O)CCC(=O)N/N=C(\C)c1ccc(C)o1)c1ccc(C)o1` gave HIF activator 0.2, HSF1 inh -10.4, HSF1 activator 7.4, T cruzi inh -12.7 and Calb FLC -7.0.
Screening Cc1ccc(C2=Nc3ccccc3NC(C)(c3ccc(C)o3)C2)o1 (stereo not given) returned HIF activator 1.5, HSF1 inh 40.3, HSF1 activator 53.0*, T cruzi inh 9.5 and Calb FLC -2.5.
`CCCc1nnc(SCC(=O)N2CCCC2)n1Cc1ccco1` gave HIF activator -0.5, HSF1 inh -5.3, HSF1 activator 4.6, T cruzi inh -8.5 and Calb FLC 13.5.
For CC(C)NC(=O)c1sc2nc3c(c(-c4cccs4)c2c1N)CN(C)CC3 the results were HIF activator 0.4, HSF1 inh -6.0, HSF1 activator -9.9, T cruzi inh 56.5* and Calb FLC -4.0.
Cc1ccccc1-c1nnc(SCc2ccccc2)o1 was read as HIF activator 2.2, HSF1 inh 43.7, HSF1 activator 64.3*, T cruzi inh 21.9 and Calb FLC 19.2.
Screening CC(C)(Cc1ccccc1)NC(=O)C(=O)c1cn(CC(=O)N2CCOCC2)c2ccccc12 returned HIF activator -0.4, HSF1 inh 11.4, HSF1 activator 24.3, T cruzi inh -5.2 and Calb FLC -6.7.
For Cc1cccc2sc(N(CCN(C)C)C(=O)/C=C/c3cccs3)nc12 the results were HIF activator -0.9, HSF1 inh 29.0, HSF1 activator 78.3*, T cruzi inh 22.3 and Calb FLC 15.5.
Screening O=[N+]([O-])c1ccc(COc2ccc(-c3[nH]ncc3-c3ccc(Cl)cc3)c(O)c2)cc1 returned HIF activator -0.5, HSF1 inh 2.9, HSF1 activator 39.4, T cruzi inh 38.0 and Calb FLC -3.3.
Screening COc1ccc(N(/N=C2\Sc3ccccc3C2=O)C(C)=O)cc1 returned HIF activator 1.5, HSF1 inh 26.3, HSF1 activator 60.4*, T cruzi inh -16.0 and Calb FLC -23.6.
`Cc1ccc(Sc2nnc(Cc3ccccc3)c3ccccc23)cc1` gave HIF activator 0.6, HSF1 inh 27.7, HSF1 activator 48.7, T cruzi inh 61.5* and Calb FLC -6.7.
COC(=O)C1=C(C)N(Cc2ccc(C)cc2)C(=O)/C1=C\c1cc(OC)c(OC)c(OC)c1 was read as HIF activator -0.4, HSF1 inh 71.7, HSF1 activator 97.8*, T cruzi inh -9.7 and Calb FLC -5.8.
`Cc1ccc(S(=O)(=O)NCC(=O)N(CC(=O)NCC2CCCO2)Cc2ccc(Cl)cc2)cc1` (stereo not given) gave HIF activator -0.7, HSF1 inh 18.3, HSF1 activator 51.6*, T cruzi inh -7.3 and Calb FLC -5.4.
Screening CCOC(=O)c1cnc(-n2nc(C)cc2C)nc1N(CC)CC returned HIF activator 2.1, HSF1 inh -0.4, HSF1 activator 11.8, T cruzi inh -17.1 and Calb FLC -39.1.
Screening O=C(NCC1CCCN(Cc2cccc(C(F)(F)F)c2)C1)c1ccc(F)cc1 (stereo not given) returned HIF activator -0.2, HSF1 inh -3.6, HSF1 activator -20.3, T cruzi inh 57.0* and Calb FLC -9.3.
`CCCN(CCC)S(=O)(=O)c1ccc(C(=O)Nc2nnc(-c3cc(OC)cc(OC)c3)o2)cc1` gave HIF activator -0.2, HSF1 inh -9.7, HSF1 activator -18.7, T cruzi inh 58.5* and Calb FLC -0.1.
`CC(C)NC(=O)C1CCN(C2CCN(C(=O)c3ccc4cccc(F)c4n3)CC2)CC1` gave HIF activator 0.1, HSF1 inh 2.3, HSF1 activator 13.4, T cruzi inh -3.9 and Calb FLC 3.3.
Cc1ccc(C(=O)Nc2nc(-c3ccccc3)c(-c3ccccc3)o2)cc1 was read as HIF activator 0.3, HSF1 inh 2.5, HSF1 activator 1.4, T cruzi inh 58.6* and Calb FLC 13.0.
`O=C(CNS(=O)(=O)c1ccc(Br)s1)NCC1COc2ccccc2O1` (stereo not given) gave HIF activator -0.7, HSF1 inh -0.1, HSF1 activator 5.0, T cruzi inh -9.0 and Calb FLC 88.0*.
Cc1cc(NCc2ccco2)n2ncnc2n1 was read as HIF activator 0.2, HSF1 inh 5.1, HSF1 activator -2.8, T cruzi inh -8.8 and Calb FLC 6.7.
For Cc1cc(NC(=O)/C=C/c2ccc(F)cc2)n(-c2nc3ccccc3[nH]2)n1 the results were HIF activator 1.4, HSF1 inh 7.0, HSF1 activator 45.8, T cruzi inh 17.0 and Calb FLC inconclusive.
Screening C=CCN(CC=C)C(=S)NC(=O)c1ccc(-c2ccccc2)cc1 returned HIF activator -0.9, HSF1 inh 6.4, HSF1 activator 15.0, T cruzi inh 55.3* and Calb FLC -10.9.
COc1ccc(C(=O)Nn2c(SCC(=O)N3CCC(C)CC3)nc3ccccc3c2=O)cc1 was read as HIF activator -2.6, HSF1 inh -65.6*, HSF1 activator -73.4, T cruzi inh 0.2 and Calb FLC inconclusive.
For O=C(c1ccccc1)C(CCC(CN1CCOCC1)C(=O)c1ccccc1)CN1CCOCC1 (stereo not given) the results were HIF activator 0.4, HSF1 inh 63.6, HSF1 activator 85.9*, T cruzi inh -2.7 and Calb FLC 9.7.
Screening O=C(CN(CC1CCCO1)C(=O)CNS(=O)(=O)c1ccc(F)cc1)NC1CCCCC1 (stereo not given) returned HIF activator 0.1, HSF1 inh -2.2, HSF1 activator -0.9, T cruzi inh 8.9 and Calb FLC 1.5.
`Oc1ccc(N=Nc2ccc3c(c2)OCCO3)c2ncccc12` gave HIF activator 1.1, HSF1 inh 24.5, HSF1 activator 24.1, T cruzi inh 67.9* and Calb FLC 88.9*.
COc1ccc(N(CCC#N)C(=O)/C(C#N)=C/c2cccs2)cc1 was read as HIF activator -0.3, HSF1 inh 5.4, HSF1 activator 5.5, T cruzi inh -0.6 and Calb FLC 0.0.
Screening CSC(=NC#N)N1CCN(c2ccc(Cl)cc2)CC1 returned HIF activator 0.6, HSF1 inh 27.3, HSF1 activator 55.9*, T cruzi inh -27.5 and Calb FLC 18.8.
